One assay has as its system A2780. As to the kind of experiment: Cytotoxicity against human A2780 cells after 96 hrs by MTT assay. The assay is classed as functional, cell-based. In general terms: Tetrazolium assays rely on reduction of a dye to a coloured formazan, in cell work by metabolically active cells.
The subject of a further assay is PC-12. Briefly: Neuroprotective activity against glutamate-induced rat PC12 cell death at 10 uM pretreated for 24 hrs before glutamate challenge after 24 hrs by MTT assay. The class given is functional, cell-based.
The subject of a further assay is Liver microsomes. As to the kind of experiment: Antioxidant activity in rat liver microsomes assessed as inhibition of Fe(2+)-cystine-induced lipid peroxidation at 10 uM pretreated for 15 mins before Fe2+ challenge after 15 mins by TBA assay. As to conditions: Microsome. The class given is functional.
The target in assay [1] is T1, Tyrosine-protein phosphatase non-receptor type 1 (Homo sapiens) (UniProt P18031).
T1 sequence (whole entry): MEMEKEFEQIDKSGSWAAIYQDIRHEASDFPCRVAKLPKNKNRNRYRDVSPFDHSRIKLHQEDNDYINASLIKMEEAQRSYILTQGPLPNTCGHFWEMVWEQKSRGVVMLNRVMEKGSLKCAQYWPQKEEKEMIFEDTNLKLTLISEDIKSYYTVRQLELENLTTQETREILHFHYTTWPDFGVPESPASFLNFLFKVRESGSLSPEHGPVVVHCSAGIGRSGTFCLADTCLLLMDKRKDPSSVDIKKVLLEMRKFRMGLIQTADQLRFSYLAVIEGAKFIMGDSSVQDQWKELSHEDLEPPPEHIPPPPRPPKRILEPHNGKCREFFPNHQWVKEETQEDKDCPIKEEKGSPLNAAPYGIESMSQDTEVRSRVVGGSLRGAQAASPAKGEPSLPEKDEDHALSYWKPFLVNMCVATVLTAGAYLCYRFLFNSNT
As to the kind of experiment: Inhibition of GST-tagged human recombinant PTP1B assessed as paranitrophenol accumulation at 10 uM after 10 mins by spectrophotometry.

For assay [2], the system named is Human immunodeficiency virus 1. Briefly: Antiviral activity against HIV1 NL4-3 co-transfected with VSV glycoprotein plasmid in human 293T cells after 48 hrs by luciferase reporter gene assay. The assay is classed as functional, organism-based. The method in brief: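 Env-deficient pNL4-3.luc.R-E- HIV-1 vector pseudotyped with VSV-G, made by co-transfecting 293T cells, quantified by p24 ELISA and diluted to 0.2 ng p24/mL. Target 293T cells were seeded at 6 × 10^4 per well one day before infection. Compounds were preincubated with cells 15 min before adding virus, with a solvent-only blank. Cells were lysed 48 h post-infection.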
A general note: In a reporter assay the amount or activity of a reporter protein is the signal.

The species entered for a further assay is Rattus norvegicus. As to the kind of experiment: Antiinflammatory activity in rat PMNCs assessed as inhibition of platelet activating factor-induced beta-glucuronidase release at 10 uM treated 15 mins before PAF challenge after 10 mins. The assay is classed as functional.
[3] abbreviates: Homo sapiens, A2780, 96 h, read-out: IC50.
The mark [4] stands for this setting: Human immunodeficiency virus 1, NL4-3, HEK-293T, 48 h, read-out: IC50.

Active and inactive are the calls of the source. The rule behind the calls is not given here.

Broadly, the IC50 is the midpoint of a concentration-inhibition curve. `CC[C@@]1(O)C(=O)OCc2c1cc1n(c2=O)Cc2cc3ccccc3nc2-1` [CAMPTOTHECIN]: in the assay with A2780 (setting [3]), the half-maximal inhibitory concentration (IC50) was 0.28 µM.

As for `COc1ccc(C(C)=O)cc1C(=O)CC(C)(C)O`, the result (in the assay on PC-12; in the assay on Liver microsomes; in assay [1]; in the assay listed under Rattus norvegicus) was inactive. The IC50 entry (with A2780 (a2780); in assay [2] (293t)) was “Not Active” throughout.

For the molecule `Cc1cn([C@H]2C[C@H](N=[N+]=[N-])[C@@H](CO)O2)c(=O)[nH]c1=O` [ZIDOVUDINE], in assay [2] (setting [4]), the IC50 came out at 0.048 µM.

Regarding `CC(C)=C[C@@H]1OC(=O)[C@H](/C=C/C/C(C)=C/CCC2=CC(=O)OC2)[C@@H]1O` [HETEROPLEXISOLIDE D], the outcome (in the assay on PC-12; in the assay on Liver microsomes; in assay [1]; in the assay filed under Rattus norvegicus) was inactive. The IC50 in the assay with A2780 (setting [3]) is 4.37 µM; in assay [2] (293t) it was “Not Active”.

Regarding `C/C=C(/C)C(=O)OC/C=C/c1cc(OC)c(OC)c(OC)c1`, the outcome (in the assay on PC-12; in the assay with Liver microsomes; in assay [1]; in the assay filed under Rattus norvegicus) was inactive. The IC50 entry (in the assay with A2780 (a2780); in assay [2] (293t)) was “Not Active” each time.

For `CC(=O)CC/C=C1\C[C@@H](C=C(C)C)OC1=O` [HETEROPLEXISOLIDE E], the result (in the assay on PC-12; with Liver microsomes; in assay [1]; in the assay filed under Rattus norvegicus) was inactive. Also, the IC50 result (with A2780 (a2780); in assay [2] (293t)) was “Not Active” throughout.

Turning to `C[C@]12C[C@@H](c3ccoc3)OC(=O)[C@@H]1CC[C@@]13COC(=O)[C@@H]1C=CC(=O)[C@H]23` [8-EPIRHYNCHOSPERIN A], the result (with PC-12; in the assay with Liver microsomes; in assay [1]; in the assay filed under Rattus norvegicus) was inactive. Further, the IC50 entry (with A2780 (a2780); in assay [2] (293t)) was “Not Active” in each case.

With `CC(C)=C[C@@H]1C/C(=C\CC/C(C)=C/CCC2=CC(=O)OC2)C(=O)O1` [HETEROPLEXISOLIDE A], the result (in the assay with PC-12; with Liver microsomes; in assay [1]; in the assay filed under Rattus norvegicus) was inactive. Further, the IC50 entry (in the assay on A2780 (a2780); in assay [2] (293t)) was “Not Active” in each case.

Turning to `C/C1=C/CC(C)(C)[C@@H]2CC[C@@](C)(O)/C2=C/C1=O`, the outcome (in the assay on PC-12; in the assay on Liver microsomes; in assay [1]; in the assay filed under Rattus norvegicus) was inactive. The IC50 entry (with A2780 (a2780); in assay [2] (293t)) was “Not Active” each time.

As for `CCOC(C)(C)CC(=O)c1cc(C(C)=O)ccc1OC`, the result (in the assay with PC-12; with Liver microsomes; in assay [1]; in the assay filed under Rattus norvegicus) was inactive. The half-maximal inhibitory concentration (IC50) result (in the assay on A2780 (a2780); in assay [2] (293t)) was “Not Active” each time.

Consider `C/C=C(/C)C(=O)OC/C=C/c1cc(OC)c(OC(=O)/C(C)=C\C)c(OC)c1`, for which the outcome (with PC-12; with Liver microsomes; in assay [1]; in the assay listed under Rattus norvegicus) was inactive. Moreover, the IC50 entry in the assay on A2780 (a2780) is “Not Active”; in assay [2] (setting [4]), 4.04 µM.

`CC(C)=C[C@@H]1OC(=O)/C(=C/CC/C(C)=C/CCC2=CC(=O)OC2)[C@@H]1O` [HETEROPLEXISOLIDE C]: the result (in the assay with PC-12; in the assay on Liver microsomes; in assay [1]; in the assay listed under Rattus norvegicus) was inactive. The half-maximal inhibitory concentration (IC50) result (with A2780 (a2780); in assay [2] (293t)) was “Not Active” throughout.

`C=C(CC/C=C1\C[C@@H](C=C(C)C)OC1=O)C(O)CCC1=CC(=O)OC1` (stereo not given in full) [HETEROPLEXISOLIDE B]: the outcome (with PC-12; with Liver microsomes; in assay [1]; in the assay listed under Rattus norvegicus) was inactive. Further, the concentration for half-maximal inhibition (IC50) entry (in the assay on A2780 (a2780); in assay [2] (293t)) was “Not Active” each time.

Take `C/C=C(/C)C(=O)OC/C=C/c1cc(OC)c(OC(=O)[C@@H](C)CC)c(OC)c1`: the outcome (with PC-12; in the assay on Liver microsomes; in assay [1]; in the assay listed under Rattus norvegicus) was inactive. Moreover, the IC50 entry (in the assay on A2780 (a2780); in assay [2] (293t)) was “Not Active” throughout.

`C/C1=C/CC(C)(C)[C@@H]2CC[C@](C)(O)/C2=C/C1=O`: the result (with PC-12; in the assay on Liver microsomes; in assay [1]; in the assay listed under Rattus norvegicus) was inactive. Besides, the IC50 result (in the assay on A2780 (a2780); in assay [2] (293t)) was “Not Active” throughout.

Values taken from ChEMBL document CHEMBL1153770, “Chemical constituents of Heteroplexis micocephala” (J Nat Prod, 2009).
